In the library only some 11% were active in any assay of this set; here they are far more common.
S1P1 ag-PAM: agonists and agonism potentiators of human S1P1 receptor | P21453 | S1P1 CRE-bla cells, forskolin, beta-lactamase FRET, potentiator mode; S1P1 agonist co-added at EC20, 2 nM; 100% = saturating reference agonist, 0% = basal | activation, % at 9.5 µM | actives 0.57% (n = 56,000);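 active = activation above a cutoff set at the mean activation of all tested compounds plus 3 SD, cut at about 54% in these data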;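 note: forskolin at 4 µM as EC80 and the EC20 agonist is SEW2871; 100% = SEW2871 at its EC100 plus forskolin at EC80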
M1 antag: M1 muscarinic receptor (rat) antagonism; P08482; CHO-M1 cells, Fluo-4 calcium, ACh EC80 antagonist mode; stronger effect = lower value; B-score at 10 µM; actives 3.4% (n = 64,000);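 active = calcium fluorescence response, raw or row-and-column corrected B-score, differing from the plate sample mean either way at a set confidence level, mostly lower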
Target sequence (P08482 whole entry, looked up): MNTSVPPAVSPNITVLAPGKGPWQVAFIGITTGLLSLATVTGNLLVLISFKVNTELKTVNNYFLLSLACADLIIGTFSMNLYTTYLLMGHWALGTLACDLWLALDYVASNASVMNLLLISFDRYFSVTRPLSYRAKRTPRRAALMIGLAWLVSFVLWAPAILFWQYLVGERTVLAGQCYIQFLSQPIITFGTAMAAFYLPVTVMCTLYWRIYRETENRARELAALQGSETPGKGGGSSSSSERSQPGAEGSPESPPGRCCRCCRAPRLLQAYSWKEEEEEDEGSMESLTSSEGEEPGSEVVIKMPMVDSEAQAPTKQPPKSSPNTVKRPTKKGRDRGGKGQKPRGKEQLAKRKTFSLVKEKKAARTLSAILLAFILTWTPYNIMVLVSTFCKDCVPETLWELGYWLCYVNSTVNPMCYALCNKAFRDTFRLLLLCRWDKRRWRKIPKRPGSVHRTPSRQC
TNAP act mid DEA: activators of human TNAP at intermediate phosphate acceptor; AID 813; P05186; 64,000 tested, under 10 active; activation factor at 20 µM; purified TNAP, CDP-star luminescence, 100 mM DEA, 30 min; stronger effect = higher value; scale: 0 levamisole-inhibited, 1 vehicle-only enzyme;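 active = activation factor of at least 2 at 20 µM, relative to controls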
M1 agonist: agonists of M1 muscarinic receptor | CHO-M1 cells, Fluo-4 calcium fluorescence, agonist mode; stronger effect = higher value | B-score at 10 µM | actives 3% (n = 64,000);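 active = fluorescence rise, raw or as B-score row- and column-corrected plate score, outside the 99.7% band of its plate's samples, either direction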
S1P3 agonist: agonists of human S1P3 receptor; Q99500; S1P3 NFAT-BLA reporter cells, agonism, FRET ratio; relative to 1 µM S1P, basal subtracted; activation, % at 4.5 µM; actives 0.1% (n = 60,000);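 active = activation above the screen-wide mean plus 3 SD, cut at about 4.5% in these data, passing the limit was not always enough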
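material = human S1P3 NFAT-BLA reporter CHO cells | schedule = 4 h compound at 37 °C, 2 h substrate at RT | measured by = fluorescent BLA substrate, ex 405 nm, em 460/535 nm ratio | controls = 1 µM S1P reference | replication = primary once, confirmation triplicate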
D1 allo mod: allosteric modulators of human D1 dopamine receptor; P21728; HEK293 D1, CRE-luciferase, dopamine EC30 potentiation; actives deviate in either direction; B-score at 10 µM; actives 5.9% (n = 58,000); AID 641;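 active = luminescence count or its row- and column-corrected plate score outside the 99.7% band of the plate's sample wells, on either side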
Numbers without * were called inactive; · = not tested or not shown.

SMILES	S1P1 ag-PAM	M1 antag	TNAP act mid DEA	M1 agonist	S1P3 agonist	D1 allo mod
Cn1c(C(=O)Nc2ccc3c(c2)OCCO3)cc2sccc21	15	-0.54	0.9	0.55	0	-2.7*
COc1ccc(N/C(C)=C2/C(=O)C(=O)N(CCO)C2c2ccc(Br)cc2)cc1 (stereo not given)	-23	-0.79	0.9	-0.91	0	·
COc1ccc2c(c1)-c1nc(NC(=O)c3ccco3)sc1CC2	·	1.5	·	0.5	·	·
N#Cc1c(N)nc2c(c1-c1ccc3c(c1)OCO3)CCCCCC2	·	0.024	0.9	-0.02	·	·
CCOC(=O)N1CCC(n2c(SCC(=O)Nc3nccs3)nc3ccsc3c2=O)CC1	·	0.53	0.9	-0.76	·	-0.071
Oc1[nH]c2ccccc2c1C1=NCCCC1	-20	-0.19	0.9	-0.0055	-1	0.0021
c1ccc(-c2nnc(N3CCOCC3)nc2-c2ccccc2)cc1	8	-0.97	0.9	0.49	31*	3
CC(C)Cc1nc2oc3c(NCc4cccnc4)ncnc3c2c2c1CCC2	-59	-0.18	0.9	0.51	0	4.8*
Cc1ccc(C2c3c(oc4ccccc4c3=O)C(=O)N2c2nnc(C(C)C)s2)o1 (stereo not given)	-13	-0.17	0.8	-0.094	-1	0.24
O=C(COc1ccc(Cl)cc1Cl)Nc1ccccn1	·	-0.19	0.9	-0.89	0	-4.5*
CCCCn1nnnc1SCC(=O)c1ccc(C)c(C)c1	84*	-0.85	0.9	-0.21	0	-2.1
O=C(Nc1ccc(-c2noc(CCc3ccccc3)n2)cc1)c1cccnc1	94*	-1	0.9	4.2	0	-1.3
CCN1CCN(C(=O)C2CCN(C(=O)c3cc4sccc4n3CC)CC2)CC1	-22	0.13	0.8	-0.15	1	1.1
CCN(CC)CCCNc1cc2n(c(=O)n1)CCc1cc(OC)c(OC)cc1-2	-8	-0.011	1	-0.58	0	0.2
CCN1CCN(c2ncnc3c2cnn3-c2ccc(Cl)cc2)CC1	7	-1.4*	1	0.69	-2	·
CCCc1[nH]nc2c1C1(C(=O)N(C(C)C)c3ccccc31)C(C#N)=C(N)O2 (stereo not given)	-6	-0.22	0.9	0.67	0	2
Cc1nc2ccccc2c2oc(C(=O)NCc3ccccn3)cc12	-36	0.18	1	-1.6	-1	-3.7*
Fc1cccc2sc(Nc3nnc(-c4ccco4)o3)nc12	-8	-0.48	0.9	0.29	0	-2.7*
COC(=O)c1sccc1NC(=O)c1c(C)noc1C	-58	2	0.8	0.27	-1	1.3
CCCCCOC(=O)CSc1nnc(-c2ccccc2)c(=O)[nH]1	14	·	1	·	-1	·
CC(C)CCNC(=O)C(c1ccco1)N(Cc1ccc(F)cc1)C(=O)c1snc(C(N)=O)c1N (stereo not given)	22	0.58	0.9	-0.26	-1	0.57
Cc1cc(C)c2nc(Nc3nc(C)cc(=O)[nH]3)nc(C)c2c1	-228	-2	1.1	0.36	1	-3.6*
O=C(CSc1ccc2nnc(-c3ccc(F)cc3)n2n1)N1CCOCC1	-17	0.35	1	-1.3	0	·
O=c1c(Cc2ccccc2O)c(O)nc2n1CCCS2	10	0.083	1	0.63	0	-2.3*
c1ccc(N2CCN(Cc3ccnc4ccccc34)CC2)cc1	78*	-1.2	0.8	-1.7	-2	-1.8
SMILES	S1P1 ag-PAM	M1 antag	TNAP act mid DEA	M1 agonist	S1P3 agonist	D1 allo mod
O=C(CSc1nnc(-c2ccco2)n1Cc1ccccc1)c1ccc(F)cc1	23	0.63	0.9	0.57	0	-0.86
Cc1ccccc1NC(=O)c1ccc(F)c(S(=O)(=O)N2CCN(c3ccccn3)CC2)c1	22	0.041	0.9	-1.6	1	-2.2*
CCCCn1c(CN2CCN(c3cccc(Cl)c3)CC2)nc2c1c(=O)n(C)c(=O)n2C	-3	-0.44	1	0.019	1	-2.9*
OC(COc1ccc2ccccc2c1)CN1CCN(c2ccc(F)cc2)CC1 (stereo not given)	13	0.78	0.9	0.29	0	-1.1
CCc1nnc(NC(=O)c2cc3c(s2)CCCCC3)s1	·	0.64	0.9	-0.27	·	-2.4*
O=S(=O)(NCCSc1nnnn1-c1ccccc1)c1cccs1	-20	1.1	0.9	-1.1	-1	0.007
CCOC(=O)C1CCCN(c2nc3ccccc3nc2C(C#N)C(=O)NCc2ccccc2)C1 (stereo not given)	-6	0.026	0.9	21*	-2	0.61
CCc1nc(NCCCN2CCOCC2)c2oc3ccccc3c2n1	-21	0.46	0.9	0.1	0	-0.01
O=C(NC12CC3CC(CC(C3)C1)C2)N1CCC(O)CC1	-4	-0.017	1	0.43	2	0.084
CC(C)c1nnc(N2C(=O)c3oc4ccccc4c(=O)c3C2c2ccco2)s1 (stereo not given)	7	-0.53	·	-0.21	-2	-0.42
CCCC(=O)Nc1ccc(-c2nc3cc(C)c(C)cc3o2)cc1	82*	0.27	1	-0.25	-1	-2.4*
CCOC(=O)c1[nH]c(C)c(/C(O)=C2\C(=O)C(=O)N(CCN(C)C)C2c2ccco2)c1C (stereo not given)	-11	-2.3*	0.9	-0.46	0	0.35
O=C(O)CC(c1ccc(Cl)cc1)n1cccc1 (stereo not given)	-2	-1.2	0.8	0.21	0	0.58
CCCn1c(CN2CCN(c3cccc(Cl)c3)CC2)nc2c1c(=O)n(C)c(=O)n2C	135*	-2.5*	1	11*	-1	-2.8
CC(=O)c1cccc(OCC(=O)c2cc(C)n(-c3cc(C)on3)c2C)c1	38	-0.39	0.9	0.9	0	-2
CC(OC(=O)CCCN1C(=O)c2ccccc2C1=O)C(=O)Nc1ncc(Cl)cc1Cl (stereo not given)	-8	-0.068	1	-0.3	-2	0.082
Cc1ccc(C2CC(c3ccccc3OC(F)F)Nc3ncnn32)cc1 (stereo not given)	-15	1.3*	0.9	0.84	0	1.5
OC(CN1CCN(c2ccccn2)CC1)Cn1c2ccccc2c2ccccc21 (stereo not given)	-8	0.34	0.9	-0.046	0	-2.7*
CCOC(=O)c1c(-c2ccccc2)csc1NC(=O)CSc1nnnn1C	-30	-0.62	0.9	3.2*	0	0.38
CCOC(=O)N1CCN(S(=O)(=O)c2cc(Br)cnc2N)CC1	-23	·	1.1	·	0	-3.3*
CCNc1nc(OCCNS(=O)(=O)c2cc(C)ccc2C)nc(N(C)C)n1	-24	1.8*	1	-0.83	-1	2.8
CCc1c(C(=O)NCc2ccc3c(c2)OCO3)[nH]c(C)c1C(C)=O	-31	1.7	0.9	0.43	-1	·
COCCn1c(SCC#N)nnc1-c1ccc2c(c1)OCO2	-6	0.38	0.9	0.00055	0	·
C=CCn1c(C)cc(C(=O)CSc2nnc(NCc3ccccc3)s2)c1C	24	1.9*	0.9	-0.065	-1	0.035

High-throughput results: PubChem, several laboratories
